Compound activity as filed in PubChem.
NR2E3 ag-1 – human photoreceptor-specific nuclear receptor agonism; inhibition of corepressor binding, % at 3.98 µM; CHO-S Gal4-NCOR/VP16-NR2E3 two-hybrid, luciferase; 0.35% of 360,000 active; AID 602229; Q9Y5X4;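 active means inhibition above the mean of all tested compounds plus 3 SD, cut at about 70% in these data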;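 further: higher means lower luciferase signal from less NR2E3 corepressor binding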
Target sequence (Q9Y5X4 whole entry, looked up, the tested form may be a part): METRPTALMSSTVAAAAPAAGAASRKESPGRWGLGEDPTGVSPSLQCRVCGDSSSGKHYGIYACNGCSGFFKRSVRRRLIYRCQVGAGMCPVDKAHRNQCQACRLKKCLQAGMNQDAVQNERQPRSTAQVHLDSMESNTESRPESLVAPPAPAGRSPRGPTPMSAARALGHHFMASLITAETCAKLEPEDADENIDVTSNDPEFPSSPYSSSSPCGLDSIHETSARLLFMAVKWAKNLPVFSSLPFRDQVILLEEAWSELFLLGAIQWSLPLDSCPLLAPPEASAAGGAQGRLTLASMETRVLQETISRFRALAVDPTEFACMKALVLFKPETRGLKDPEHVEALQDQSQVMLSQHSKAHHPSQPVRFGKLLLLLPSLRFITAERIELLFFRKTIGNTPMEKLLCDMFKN
PG9 binder – PG9 antibody binding by small molecule | TR-FRET gp120-PG9 antibody binding | inhibition, % at 6.7 µM | 0.43% of 360,000 active | AID 624416; in the data active means inhibition above about 8.5%
MC4R barr agon – activates human MC4R beta-arrestin recruitment | 0.98% of 360,000 active | AID 540308 | activation, % at 8.9 µM | U2OS MC4R beta-arrestin complementation, luminescence; percent of melanotan II response, DMSO zero | P32245;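 active means activation above a per-plate cutoff, the mean activation of sample wells on that plate plus 3 SD, cut at about 8% in these data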
NR1D1 modulator – Rev-erb alpha (human) modulation. P20393. Rev-erbα–FITC-DNA binding, fluorescence polarization, 90 min. activity, % at 10 µM. 0.79% of 370,000 active. AID 1259318;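 active means activity above about 14%, limit read from the data; passing the limit was not always enough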
MC4R antagonist – antagonists of human melanocortin 4 receptor (MC4R); inhibition, % at 6.5 µM; MC4R-expressing cells, MTII-stimulated cAMP, LANCE TR-FRET; P32245; 0.48% of 360,000 active;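 active means inhibition above its plate's cutoff, the mean of tested wells on that plate plus 3 SD, cut at about 29% in these data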
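System: U2OS cells stably expressing human melanocortin 4 receptor (MC4R). Reagent: Melanotan II challenge after compound preincubation. Doses: 6.5 µM. Times: 30-min compound, 1-h challenge, 1-h detection, room temperature. Measured by: TR-FRET with Eu-cAMP and labeled anti-cAMP, 671 nm. Replicates: singlicate.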
NR2E3 ag-2 – NR2E3 (human) agonism | Q9Y5X4 | GST-NR2E3/biotin-RetCOR TR-FRET, 1536-well | inhibition of corepressor binding, % at 4.78 µM | 0.12% of 320,000 active;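 active means percent inhibition above the cutoff of mean plus 3 SD of all tested compounds, set per screening campaign, cut at about 20% in these data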
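Material – GST-tagged NR2E3 plus biotinylated RetCOR corepressor · Quantity – NR2E3 fusion 1.35 nM · Times – 5 h incubation at 4 °C · Medium – pH 7.5 Tris-based buffer · Technique – TR-FRET, Eu(K)-anti-GST donor, streptavidin-D2 acceptor, ex 340, em 617/671 nm · Benchmarks – high control biotin, low control 0.6% DMSO · Format – 1536-well plates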
NR2E3 ag confirm – NR2E3 agonism confirmed in two-hybrid assay; shares compounds with NR2E3 ag-1; CHO-S mammalian two-hybrid NR2E3-NCOR, luciferase luminescence; inhibition, % at 3.98 µM; 51% of 2,300 active; AID 624378;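 active means average inhibition above a cutoff equal to the mean inhibition of all tested compounds plus one SD, cut at about 70% in these data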
GAL4-VP16 luc – GAL4-VP16 reporter inhibition in NR2E3 agonist counterscreen. AID 624379. CHO-S GAL4-VP16 luciferase reporter, luminescence. 29% of 2,300 active. inhibition, % at 3.98 µM. shares compounds with NR2E3 ag-1;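 active means mean inhibition above a cutoff equal to the average over all tested compounds plus one standard deviation, cut at about 70% in these data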;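 further: luciferase from a UAS reporter driven by GAL4-VP16 transactivation; higher means less reporter light so more repression of VP16 activity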
A number is an active result; i = inactive; nt = not tested or not shown. Shown are actives, neighbours in structure and some others; about 2.7% of the full set was active somewhere.

SMILES	NR2E3 ag-1	PG9 binder	MC4R barr agon	NR1D1 modulator	MC4R antagonist	NR2E3 ag-2	NR2E3 ag confirm	GAL4-VP16 luc
COc1ccccc1N(Cc1ccccc1)S(=O)(=O)c1cccc(C(=O)Nc2ccc(C)cn2)c1	i	i	i	i	i	i	i	i
Cc1cccc(N2CCN(C(=O)CSCc3c(C)noc3C)CC2)c1C	i	nt	i	nt	i	i	87	i
O=C1NC(=S)S/C1=C\c1cc(Cl)ccc1Cl	80.7	i	i	i	i	nt	99.1	i
Cc1ccc(S(=O)(=O)c2cc3cc(Br)ccc3oc2=O)cc1	i	i	i	i	i	i	nt	nt
Cc1ccc(S(=O)(=O)N2C[C@H]3[C@H]4C(=O)N(c5ccccc5)C(=O)[C@H]4CC(=O)[C@H]3[C@@H]2c2ccccc2)cc1	i	i	nt	i	nt	nt	nt	nt
O=C(O)c1cnn2c1C(=O)N(Cc1cccs1)CC2	i	i	i	i	i	i	nt	nt
COc1ccc(N2C(=O)CSC23C(=O)Nc2ccccc23)cc1OC (centres undefined)	i	i	i	i	i	i	nt	nt
Cc1cccc(C(=O)OCC(=O)c2c(N)n(CC(C)C)c(=O)n(C)c2=O)c1[N+](=O)[O-]	i	i	i	i	i	i	i	i
CC(=O)NCCNC(=O)c1ccc(Cn2c(=O)[nH]c3ccsc3c2=O)cc1	i	i	i	i	i	nt	nt	nt
CCOc1ccc(NC(=O)CNS(=O)(=O)c2c(C)cc(C)cc2C)cc1	i	i	i	i	i	i	nt	nt
CC(=O)Nc1ccc(Nc2cc(C)nc3c(-c4ccccc4)cnn23)cc1	i	i	i	i	i	i	i	i
CCN(CC)S(=O)(=O)c1ccc2c(c1)nc(CCC(=O)OCc1c(C)noc1C)n2C	i	i	i	i	i	i	nt	nt
O=C(NCc1cccnc1)NC(=O)c1ccc(Cl)cc1	i	i	i	i	i	i	nt	nt
O=C(c1ccc(N2C(=O)C3CCCCC3C2=O)cc1)N1CCCCC1 (centres undefined)	i	i	i	i	i	i	nt	nt
CCOc1ccc(S(=O)(=O)n2cnc3cc(C)c(C)cc32)cc1	i	i	i	i	i	i	83	76
CCCCC[C@@H]1C=C(C(=O)O)[C@H](c2ccc(Cl)c(Cl)c2)N1S(=O)(=O)c1ccc(C)cc1	81	i	i	i	i	nt	71	i
CCCNC(=O)c1ccc(N2CCC3(CC2)CC(c2cccc(Br)c2)=NO3)c([N+](=O)[O-])c1	i	i	i	i	i	i	74	i
COc1ccc(C(=O)Cn2c(C(C)=O)nc3ccccc32)cc1	i	i	i	i	i	nt	i	i
CCCC1(c2ccccc2)NC(=O)N(CC(=O)Nc2cc(C)on2)C1=O (centres undefined)	i	i	i	i	i	i	nt	nt
O=C(Nc1nc(-c2cccs2)c(C(=O)C(F)(F)F)s1)c1ccccc1	i	i	i	i	i	i	nt	nt
O=C(O)c1cccc(Cn2c(Cl)c(/C=N/NC(=O)c3ccccc3Cl)sc2=O)c1	i	i	i	i	i	i	nt	nt
COc1ccc(OC)c(NC(=O)C2CCCN(S(=O)(=O)c3ccc(-n4cnnn4)cc3)C2)c1 (centres undefined)	i	i	i	i	i	i	nt	nt
N#CC(C#N)=C1C=CC=CN1/C(=C\c1ccco1)C(=O)c1ccc(Br)cc1	i	i	i	i	i	i	nt	nt
Cc1cc(C(=O)O)cc(S(=O)(=O)N2CCOCC2)c1C	i	i	i	i	i	i	nt	nt
CCC1Sc2ccc(S(=O)(=O)Nc3ccc(OC)c(OC)c3)cc2NC1=O (centres undefined)	88	i	i	i	i	i	81	i
SMILES	NR2E3 ag-1	PG9 binder	MC4R barr agon	NR1D1 modulator	MC4R antagonist	NR2E3 ag-2	NR2E3 ag confirm	GAL4-VP16 luc
CC1CCCC(NC(=O)CCC(=O)c2ccc(F)cc2)C1C (centres undefined)	i	i	i	i	i	i	nt	nt
CC(=O)c1ccc(OCc2cc(C(=O)N3CCC(Oc4ccccc4C)CC3)no2)cc1	i	i	i	i	i	i	nt	nt
CCNC(=O)C1(C)CCCN1Cc1ccccc1Cl (centres undefined)	i	i	i	i	i	nt	nt	nt
CCN(CC)CC(C)(C)C(=O)/C=C/c1ccc(/C=C/C(=O)C(C)(C)CN(CC)CC)cc1	103	i	i	i	i	nt	96	i
CCCCNc1c(-c2ccc(OC)c(SC(C)CC)c2)nc2cnccn12 (centres undefined)	i	i	i	i	i	nt	nt	nt
CC(=O)c1cccc(NC(=O)COC(=O)CC2CC3CCC2C3)c1 (centres undefined)	i	i	i	i	i	i	nt	nt
CCOc1ccc(CCNC(=O)CS(=O)(=O)Cc2nc(-c3ccc(OC)cc3)oc2C)cc1	i	i	i	i	i	i	nt	nt
Cc1nnsc1C(=O)NC1CCCc2c1cnn2-c1ccccc1F (centres undefined)	83	i	i	i	i	i	86	i
CCN1CCN(CCOc2cccc(Cl)c2Cl)CC1	i	i	i	i	i	i	nt	nt
CCc1cc(C(=O)NC2CCCN(Cc3ccccc3F)C2)n(C)n1 (centres undefined)	i	i	i	i	i	i	i	i
Cc1c(C(=O)Nc2ccc(Oc3ccccc3)cc2)sc2nc3n(c(=O)c12)CCC3	i	i	i	i	i	i	87	i
O=C(NCCN1CCN(c2cccc(Cl)c2)CC1)Nc1ccccc1	i	i	i	i	i	i	nt	nt
O=C(c1cccc(S(=O)(=O)N2CCN(c3ccc(F)cc3)CC2)c1)N1CCCCCCC1	i	i	i	i	i	i	i	i
CC1=Nc2ccccc2/C1=C/c1sc(=N)n(-c2nccs2)c1O	76	nt	i	nt	i	i	i	i
Cc1cc(S(=O)(=O)NCc2ccncc2)c(C)cc1Br	101	i	i	i	i	i	94	82
COc1ncccc1C(=O)NC1CCCc2c1cnn2-c1cc(C)cc(C)c1 (centres undefined)	i	i	i	i	i	i	nt	nt
CC(O)(c1cccnc1)c1nc(-c2ccc(F)c(Cl)c2)cs1 (centres undefined)	i	i	i	i	i	nt	i	i
CC(=O)Oc1c(I)cc(I)cc1C(=O)Nc1ccc(Cl)cc1	106	i	i	i	i	i	99	87
Cc1cc(C)cc(NC(=O)/C=C/c2ccc([N+](=O)[O-])s2)c1	i	i	i	i	i	i	nt	nt
N#CC1(NC(=O)CSc2nc3ccc([N+](=O)[O-])cc3s2)CCCCC1	i	i	i	i	i	i	nt	nt
CC(C)Cn1c(N)c(C(=O)COC(=O)/C=C/c2ccccc2)c(=O)n(C)c1=O	74	i	i	i	i	i	i	i
O=C(CCl)Nc1c(C(=O)Nc2ccc3c(c2)OCCO3)oc2ccccc12	i	i	i	i	i	i	i	i
CC(=O)C1=C(c2ccc(Br)cc2)C(=O)c2ccccc2C1=O	103	i	i	i	i	i	99	92
